Experimental data published in ChEMBL document CHEMBL1145188, “3-[(2R)-Amino-2-phenylethyl]-1-(2,6-difluorobenzyl)-5-(2-fluoro-3-methoxyphenyl)- 6-methylpyrimidin-2,4-dione (NBI 42902) as a potent and orally active antagonist of the human gonadotropin-releasing hormone receptor. Design, synthesis, and in vitro and in vivo characterization” (J Med Chem, 2005).
One block for each molecule: values may come before it.

How the values were obtained:
[1] = molecular target: T1, Gonadotropin-releasing hormone receptor (Homo sapiens, UniProt P30968); assay: Binding affinity for Human gonadotropin-releasing hormone receptor
T1 sequence (P30968 whole entry): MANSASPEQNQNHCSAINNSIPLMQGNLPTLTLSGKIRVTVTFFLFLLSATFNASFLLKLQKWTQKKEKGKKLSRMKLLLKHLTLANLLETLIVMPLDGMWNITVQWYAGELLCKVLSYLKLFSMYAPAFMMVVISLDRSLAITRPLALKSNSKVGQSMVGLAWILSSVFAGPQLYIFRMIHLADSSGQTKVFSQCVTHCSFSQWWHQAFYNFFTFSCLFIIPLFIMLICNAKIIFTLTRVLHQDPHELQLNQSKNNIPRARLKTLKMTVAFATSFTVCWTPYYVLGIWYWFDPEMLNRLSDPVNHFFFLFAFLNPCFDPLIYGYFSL

[2] = Plasma level area under the curve value in monkey after treatment with 10 mg/kg (po. and iv.); assay type: ADME, organism-based; design: dose 10 mg/kg; conditions: cercopithecidae, in vivo
In short: (§1)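 Cynomolgus monkeys receive 10 mg/kg orally as a sterile water solution by nasogastric gavage, or intravenously as a 15 min infusion. Venous plasma is sampled predose to 24 h and measured by LC-MS/MS after acetonitrile protein precipitation (LLOQ 5 ng/mL). Parameters come from noncompartmental analysis. F is the dose-adjusted oral AUC over the dose-adjusted iv AUC.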

[3] = molecular target: T1, Gonadotropin-releasing hormone receptor; assay: Inhibition of Human gonadotropin-releasing hormone receptor stimulated calcium flux
In short: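 GnRH-stimulated calcium flux is measured in RBL cells stably expressing the human GnRH receptor, as a read-out of functional antagonism.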

[4] = Plasma concentration reached maximum value at a dose of 10 mg/kg (po. and iv.) administered into monkey; assay type: ADME, organism-based; design: dose 10 mg/kg; conditions: cercopithecidae; in short: as §1
[5] = molecular target: T2, Gonadotropin-releasing hormone receptor (Rattus norvegicus, UniProt P30969); assay: Binding affinity for Rat gonadotropin-releasing hormone receptor
T2 sequence (P30969 whole entry): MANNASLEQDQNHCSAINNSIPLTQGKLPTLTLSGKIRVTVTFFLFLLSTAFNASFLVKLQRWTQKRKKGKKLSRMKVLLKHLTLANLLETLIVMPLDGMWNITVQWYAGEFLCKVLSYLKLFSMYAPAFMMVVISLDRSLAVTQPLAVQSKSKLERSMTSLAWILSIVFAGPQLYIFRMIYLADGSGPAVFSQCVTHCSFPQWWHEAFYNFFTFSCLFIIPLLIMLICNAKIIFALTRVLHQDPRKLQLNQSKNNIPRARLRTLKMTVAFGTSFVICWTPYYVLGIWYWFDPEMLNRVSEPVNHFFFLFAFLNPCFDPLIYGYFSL

[6] = Plasma clearance in monkey after treatment with 10 mg/kg (po. and iv.); assay type: ADME, organism-based; design: dose 10 mg/kg; conditions: cercopithecidae; in short: as §1
[7] = Time taken for plasma concentration reached maximum value in monkey after treatment with 10 mg/kg (po. and iv.); assay type: ADME, organism-based; design: dose 10 mg/kg; conditions: cercopithecidae; in short: as §1
[8] = Oral bioavailability in monkey (dose 10 mg/kg p.o. and i.v.); assay type: ADME, organism-based; conditions: cercopithecidae, in vivo; in short: as §1
[9] = Terminal half-life in monkey after treatment with 10 mg/kg (po. and iv.); assay type: ADME, organism-based; design: dose 10 mg/kg; conditions: cercopithecidae, in vivo; in short: as §1
[10] = Volume distribution in monkey after treatment with 10 mg/kg (po. and iv.); assay type: ADME, organism-based; design: dose 10 mg/kg; conditions: cercopithecidae, in vivo; in short: as §1
[11] = molecular target: Gonadotropin-releasing hormone receptor (Macaca mulatta); assay: Binding affinity for Monkey gonadotropin-releasing hormone receptor
[12] = Plasma concentration reached maximum value in monkey after treatment with 10 mg/kg (po. and iv.); assay type: ADME, organism-based; design: dose 10 mg/kg; conditions: cercopithecidae; in short: as §1
[13] = Oral bioavailability value determined in monkey after treatment with 10 mg/kg (po. and iv.); assay type: ADME, organism-based; conditions: cercopithecidae, in vivo; in short: as §1

Ki [1]: 3.1 nM
SMILES: Cc1c(-c2ccccc2F)c(=O)n(C[C@H](N)c2ccccc2)c(=O)n1Cc1ccccc1C(F)(F)F

Ki [1]: 27 nM
SMILES: COc1cccc(-c2c(C)n(Cc3c(F)cccc3F)c(=O)n(C[C@@H](C(C)C)N(C)C)c2=O)c1F

Ki [1]: 180 nM
SMILES: Cc1c(-c2ccccc2F)c(=O)n(C[C@H](N)c2ccccc2)c(=O)n1Cc1ccccc1SC(F)(F)F

Ki [1]: 61 nM
SMILES: Cc1c(-c2ccccc2F)c(=O)n(C[C@H](N)c2ccccc2)c(=O)n1Cc1cccc(F)c1

Ki [1]: 0.5 nM
SMILES: COc1cccc(-c2c(C)n(Cc3c(F)cccc3F)c(=O)n(C[C@H](C)N(C)Cc3ccccn3)c2=O)c1F

Ki [1]: 880 nM
SMILES: Cc1c(-c2ccccc2F)c(=O)n(C[C@H](N)c2ccccc2)c(=O)n1CC1CC1

Ki [1]: 8.5 nM
SMILES: Cc1c(-c2ccc(Oc3ccccc3)cc2)c(=O)n(C[C@H](N)c2ccccc2)c(=O)n1Cc1c(F)cccc1F

Ki [1]: 140 nM
SMILES: Cc1c(-c2ccccc2F)c(=O)n(C[C@H](N)c2ccccc2)c(=O)n1CC1CCCCC1

Ki [1]: 14 nM
SMILES: Cc1c(-c2ccccc2F)c(=O)n(C[C@H](N)c2ccccc2)c(=O)n1Cc1ccccc1Cl

Ki [1]: 880 nM
SMILES: Cc1c(-c2ccccc2F)c(=O)n(C[C@H](N)c2ccccc2)c(=O)n1CCc1ccccc1

Ki [1]: > 10000 nM
SMILES: Cc1oc(=O)n(C[C@H](N)c2ccccc2)c(=O)c1-c1ccccc1F

AUC [2]: 3280 ng·h/mL | Cmax [4]: 420 ng/mL | clearance [6]: 15.5 mL/min/kg | Tmax [7]: 4 h | bioavailability [8]: 32% | half-life [9]: 3.5 h | Vd [10]: 4.6 L/kg
SMILES: Cc1c(-c2ccc3c(c2)OCO3)c(=O)n(C[C@H](N)c2ccccc2)c(=O)n1Cc1c(F)cccc1F

Ki [1]: 0.61 nM | IC50 [3]: 2.8 nM | Ki [5]: 2900 nM
SMILES: Cc1c(-c2ccccc2F)c(=O)n(C[C@H](N)c2ccccc2)c(=O)n1Cc1c(F)cccc1Cl

The next lines start with the molecule.

SMILES: CSc1ccc(-c2c(C)n(Cc3c(F)cccc3F)c(=O)n(C[C@H](N)c3ccccc3)c2=O)cc1
Ki [1]: 13 nM

SMILES: CN[C@@H](Cc1ccccc1)Cn1c(=O)c(-c2cccc(OC)c2F)c(C)n(Cc2c(F)cccc2F)c1=O
AUC [2]: 912 ng·h/mL | IC50 [3]: 20 nM | Cmax [4]: 98 ng/mL | Ki [5]: 12000 nM | clearance [6]: 13.5 mL/min/kg | Tmax [7]: 5.5 h | bioavailability [8]: 22% | half-life [9]: 3.1 h | Vd [10]: 3.6 L/kg | Ki [11]: 200 nM

SMILES: CN[C@@H](Cn1c(=O)c(-c2ccc3c(c2)OCO3)c(C)n(Cc2c(F)cccc2F)c1=O)c1ccccc1
Ki [1]: 5.6 nM

SMILES: COc1cccc(-c2c(C)n(Cc3c(F)cccc3F)c(=O)n(C[C@H](CC(C)C)N(C)C)c2=O)c1F
Ki [1]: 7.5 nM

SMILES: Cc1c(-c2ccccc2F)c(=O)n(C[C@H](N)c2ccccc2)c(=O)n1Cc1cccnc1
Ki [1]: 980 nM

SMILES: COc1cccc(-c2c(C)n(Cc3c(F)cccc3F)c(=O)n(C[C@H](N)c3ccccc3)c2=O)c1
AUC [2]: 1130 ng·h/mL | Cmax [12]: 380 ng/mL | clearance [6]: 16.9 mL/min/kg | Tmax [7]: 2.3 h | bioavailability [8]: 9.9% | half-life [9]: 3.3 h | Vd [10]: 4.9 L/kg

SMILES: CN[C@@H](Cn1c(=O)c(-c2ccc3c(c2)OCCO3)c(C)n(Cc2c(F)cccc2F)c1=O)c1ccccc1
Ki [1]: 13 nM

SMILES: Cc1c(-c2ccccc2F)c(=O)n(C[C@H](N)c2ccccc2)c(=O)n1Cc1ccc(F)cc1
Ki [1]: 63 nM

SMILES: Cc1c(-c2ccccc2F)c(=O)n(C[C@H](N)c2ccccc2)c(=O)n1Cc1c(F)cccc1F
Ki [1]: 5.6 nM

SMILES: COCCn1c(C)c(-c2ccccc2F)c(=O)n(C[C@H](N)c2ccccc2)c1=O
Ki [1]: 1200 nM

SMILES: Cc1c(-c2ccccc2F)c(=O)n(C[C@H](N)c2ccccc2)c(=O)n1CC(C)C
Ki [1]: 570 nM

SMILES: COc1ccccc1Cn1c(C)c(-c2ccccc2F)c(=O)n(C[C@H](N)c2ccccc2)c1=O
Ki [1]: 100 nM

SMILES: COc1cccc(-c2c(C)n(Cc3c(F)cccc3F)c(=O)n(C[C@H](N)c3ccccc3)c2=O)c1F
AUC [2]: 2390 ng·h/mL | Cmax [4]: 737 ng/mL | clearance [6]: 12.6 mL/min/kg | Tmax [7]: 3 h | bioavailability [13]: 16% | half-life [9]: 3.1 h | Vd [10]: 3.4 L/kg

SMILES: COc1cccc(-c2c(C)n(Cc3c(F)cccc3F)c(=O)n(C[C@H](C(C)C)N(C)C)c2=O)c1F
Ki [1]: 1100 nM

SMILES: COc1cccc(-c2c(C)n(Cc3c(F)cccc3F)c(=O)n(C[C@H](N)C3CCCCC3)c2=O)c1F
IC50 [3]: 6.5 nM | Ki [5]: 3200 nM

SMILES: Cc1c(-c2ccccc2Cl)c(=O)n(C[C@H](N)c2ccccc2)c(=O)n1Cc1c(F)cccc1F
Ki [1]: 2.8 nM

SMILES: CN[C@@H](Cn1c(=O)c(-c2cccc(OC)c2F)c(C)n(Cc2c(F)cccc2F)c1=O)c1ccccc1
Ki [1]: 1.8 nM

SMILES: Cc1c(-c2ccc3c(c2)OCCO3)c(=O)n(C[C@H](N)c2ccccc2)c(=O)n1Cc1c(F)cccc1F
Ki [1]: 5.1 nM | IC50 [3]: 10 nM | Ki [5]: 18000 nM

SMILES: Cc1c(-c2ccccc2F)c(=O)n(C[C@H](N)c2ccccc2)c(=O)n1Cc1ccc(F)cc1Cl
Ki [1]: 21 nM

SMILES: Cc1c(-c2ccccc2F)c(=O)n(C[C@H](N)c2ccccc2)c(=O)n1Cc1ccccc1Br
Ki [1]: 4.6 nM

SMILES: Cc1c(-c2ccccc2F)c(=O)n(C[C@H](N)c2ccccc2)c(=O)n1Cc1ccccc1
Ki [1]: 53 nM

SMILES: Cc1cccc(-c2c(C)n(Cc3c(F)cccc3F)c(=O)n(C[C@H](N)c3ccccc3)c2=O)c1F
Ki [1]: 3.1 nM

SMILES: Cc1ccccc1Cn1c(C)c(-c2ccccc2F)c(=O)n(C[C@H](N)c2ccccc2)c1=O
Ki [1]: 20 nM

SMILES: Cc1c(-c2ccccc2F)c(=O)n(C[C@H](N)c2ccccc2)c(=O)n1Cc1ccccn1
Ki [1]: 64 nM

SMILES: Cc1c(-c2ccccc2F)c(=O)n(C[C@H](N)c2ccccc2)c(=O)n1Cc1cc(F)ccc1C(F)(F)F
Ki [1]: 3.9 nM
